In ChEMBL document CHEMBL4359929, “Piperidine and piperazine inhibitors of fatty acid amide hydrolase targeting excitotoxic pathology” (Bioorg Med Chem, 2019) one finds inhibition data, which are given here for 1 molecule.

Assay type in all cases: tissue-based
Test [1] concerns the target T1, Monoglyceride lipase (Rattus norvegicus) (UniProt Q8R431).
T1 sequence (whole entry): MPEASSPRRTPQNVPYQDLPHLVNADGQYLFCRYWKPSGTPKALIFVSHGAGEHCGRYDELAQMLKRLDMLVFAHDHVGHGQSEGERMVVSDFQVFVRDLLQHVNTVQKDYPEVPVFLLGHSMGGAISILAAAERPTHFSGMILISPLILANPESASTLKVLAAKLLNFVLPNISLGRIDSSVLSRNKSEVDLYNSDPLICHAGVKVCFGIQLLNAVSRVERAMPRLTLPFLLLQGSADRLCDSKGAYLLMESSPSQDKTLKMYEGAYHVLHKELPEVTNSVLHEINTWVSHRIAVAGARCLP
Briefly: Inhibition of MGL in rat brain at 10 uM incubated for 30 mins followed by incubation with FP-Rh probe for 45 mins by ABPP assay. Summed up:
(§1)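 Gel-based competitive ABPP on rat brain membrane homogenates (10 mg/mL protein). Compound at 1 and 10 μM or DMSO for 30 min at room temperature, then 10 μM rhodamine-tagged fluorophosphonate probe for 45 min at room temperature. FAAH was run with a reference FAAH inhibitor at 10 μM as positive control. Serine hydrolase labelling read by in-gel fluorescence.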

Test [2] concerns the target T2, Monoacylglycerol lipase ABHD6 (Rattus norvegicus) (UniProt Q5XI64).
T2 sequence (whole entry): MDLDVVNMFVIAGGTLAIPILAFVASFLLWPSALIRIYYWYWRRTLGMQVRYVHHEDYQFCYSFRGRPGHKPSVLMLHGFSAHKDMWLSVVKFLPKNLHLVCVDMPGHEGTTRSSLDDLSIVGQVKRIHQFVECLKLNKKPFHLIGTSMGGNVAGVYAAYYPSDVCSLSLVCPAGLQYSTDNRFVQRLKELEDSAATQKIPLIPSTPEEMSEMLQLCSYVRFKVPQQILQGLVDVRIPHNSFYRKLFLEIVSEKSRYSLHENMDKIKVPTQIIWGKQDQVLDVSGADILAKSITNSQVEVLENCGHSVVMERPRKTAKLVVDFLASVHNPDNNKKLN
Put plainly: Inhibition of ABHD6 in rat brain at 10 uM incubated for 30 mins followed by incubation with FP-Rh probe for 45 mins by ABPP assay. Summed up: as §1

Test [3] concerns the target T3, Fatty-acid amide hydrolase 1 (Rattus norvegicus) (UniProt P97612).
T3 sequence (whole entry): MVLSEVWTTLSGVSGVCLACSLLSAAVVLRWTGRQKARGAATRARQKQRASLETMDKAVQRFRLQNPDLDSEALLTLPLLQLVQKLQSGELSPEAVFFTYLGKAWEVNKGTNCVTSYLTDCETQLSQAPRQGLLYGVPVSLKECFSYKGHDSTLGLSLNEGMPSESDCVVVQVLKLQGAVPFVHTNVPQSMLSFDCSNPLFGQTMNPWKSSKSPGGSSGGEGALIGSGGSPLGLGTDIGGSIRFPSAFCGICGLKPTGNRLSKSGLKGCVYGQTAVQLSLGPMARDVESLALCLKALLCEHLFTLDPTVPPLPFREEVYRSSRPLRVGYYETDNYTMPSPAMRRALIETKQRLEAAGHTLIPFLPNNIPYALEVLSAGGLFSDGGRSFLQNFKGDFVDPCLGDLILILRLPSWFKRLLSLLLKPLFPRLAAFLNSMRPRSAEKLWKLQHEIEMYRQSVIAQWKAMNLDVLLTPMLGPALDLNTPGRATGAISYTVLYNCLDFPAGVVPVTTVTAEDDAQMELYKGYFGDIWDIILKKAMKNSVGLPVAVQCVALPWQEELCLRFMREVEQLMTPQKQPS
Briefly: Inhibition of FAAH in rat brain at 10 uM incubated for 30 mins followed by incubation with FP-Rh probe for 45 mins by ABPP assay. In short, it runs like this: as §1

Active and inactive are the calls of the source. The calls are words filed in the database; no cut-off is given here.

On to `O=C(Nc1cccnn1)N1CCC(=Cc2cccc(Oc3ccc(C(F)(F)F)cn3)c2)CC1`, for which the inhibition result in test [1] and in test [2] was “inactive” throughout. Besides, the inhibition entry in test [3] is “Active”.
